Active and inactive are the calls of the source. The rule behind the calls is not given here.
Columns and labels:
[1] = molecular target: T1, NAD-dependent protein deacetylase sirtuin-1 (Homo sapiens) (UniProt Q96EB6); conditions: at 50 µM
T1 sequence (whole entry): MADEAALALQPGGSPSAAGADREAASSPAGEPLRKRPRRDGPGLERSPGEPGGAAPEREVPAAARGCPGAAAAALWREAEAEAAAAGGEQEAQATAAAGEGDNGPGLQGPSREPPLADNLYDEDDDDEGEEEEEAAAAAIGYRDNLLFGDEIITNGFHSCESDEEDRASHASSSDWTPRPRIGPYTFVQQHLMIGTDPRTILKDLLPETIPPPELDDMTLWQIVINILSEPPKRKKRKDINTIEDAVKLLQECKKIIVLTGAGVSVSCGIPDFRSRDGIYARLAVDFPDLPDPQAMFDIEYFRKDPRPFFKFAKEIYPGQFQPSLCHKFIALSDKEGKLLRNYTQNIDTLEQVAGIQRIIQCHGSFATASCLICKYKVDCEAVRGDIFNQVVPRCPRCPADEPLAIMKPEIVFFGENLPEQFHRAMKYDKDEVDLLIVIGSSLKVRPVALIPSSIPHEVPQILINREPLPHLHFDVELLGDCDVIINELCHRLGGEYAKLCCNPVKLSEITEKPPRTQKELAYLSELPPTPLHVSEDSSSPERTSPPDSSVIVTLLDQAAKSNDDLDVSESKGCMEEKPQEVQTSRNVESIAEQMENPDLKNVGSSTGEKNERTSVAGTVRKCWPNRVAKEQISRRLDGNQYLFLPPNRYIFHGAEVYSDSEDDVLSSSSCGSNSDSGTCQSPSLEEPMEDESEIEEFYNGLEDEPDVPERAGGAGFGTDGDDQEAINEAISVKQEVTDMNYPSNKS

MCF7 [2] = test: Cytotoxicity against human MCF7 cells at 50 uM by LDH assay; assay type: functional, cell-based
A549 [3] = test: Cell cycle arrest in human A549 cells assessed as accumulation at G2 phase at 100 uM after 18 hrs by propidium iodide staining-based FACS flow cytometric analysis (reference value: 19.4%); assay type: functional
[4] = Cytotoxicity against human ARPE19 cells at 20 uM by LDH assay; assay type: cell-based; conditions: arpe-19, 20 µM
[5] = molecular target: T2, NAD-dependent protein deacetylase sirtuin-2 (Homo sapiens, UniProt Q8IXJ6); test: Inhibition of human recombinant GST-tagged SIRT2 using KI179 as substrate preincubated for 5 mins followed by enzyme addition measured after 1 hr by fluorescence assay
T2 sequence (Q8IXJ6 whole entry): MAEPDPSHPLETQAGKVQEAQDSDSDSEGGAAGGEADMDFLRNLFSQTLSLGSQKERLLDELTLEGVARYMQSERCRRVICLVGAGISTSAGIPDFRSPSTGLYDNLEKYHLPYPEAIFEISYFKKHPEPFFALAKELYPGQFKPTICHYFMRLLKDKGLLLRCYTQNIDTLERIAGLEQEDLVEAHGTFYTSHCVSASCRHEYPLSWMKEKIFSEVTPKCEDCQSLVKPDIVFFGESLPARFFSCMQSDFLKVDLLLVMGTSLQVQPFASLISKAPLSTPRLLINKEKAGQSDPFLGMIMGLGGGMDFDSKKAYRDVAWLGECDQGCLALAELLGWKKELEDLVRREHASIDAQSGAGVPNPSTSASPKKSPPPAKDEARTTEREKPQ
How it was run: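 Fluor de Lys deacetylation assay. […] Mix preincubated 5 min at room temperature, started with enzyme, run 1 h at 37°C. Developer with 2 mM nicotinamide then added for 45 min at 37°C before fluorescence reading.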

MCF7 [6] = test: Cell cycle arrest in human MCF7 cells assessed as accumulation at G2 phase at 100 uM after 18 hrs by propidium iodide staining-based FACS flow cytometric analysis (reference value: 14.7%); assay type: functional
MCF7 [7] = test: Cytotoxicity against human MCF7 cells assessed as cell death at 100 uM after 18 hrs by propidium iodide staining-based FACS flow cytometric analysis; assay type: functional
[8] = molecular target: T1, NAD-dependent protein deacetylase sirtuin-1 (Homo sapiens); test: Inhibition of SIRT1 in etoposide-induced human MCF7 cells assessed as increase in p53 acetylation at Lys382 at 50 uM after 5 hrs by Western blotting analysis; assay type: cell-based
How it was run: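 MCF-7 cells seeded 24 h ahead, then given 50 μM compound and 100 μM etoposide together for 5 h before harvest. Acetylated p53 detected by Western blot; run once per compound.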

A549 [9] = test: Cell cycle arrest in human A549 cells assessed as accumulation at G1 phase at 100 uM after 18 hrs by propidium iodide staining-based FACS flow cytometric analysis (reference value: 62.3%); assay type: functional
MCF7 [10] = test: Cell cycle arrest in human MCF7 cells assessed as accumulation at G1 phase at 100 uM after 18 hrs by propidium iodide staining-based FACS flow cytometric analysis (reference value: 67.6%); assay type: functional

inhibition [1]: 97%
IC50 [5]: 2530 nM
inhibition [8]: Active
SMILES: COc1ccc(C(=O)CNC(=O)[C@H](CCCCNC(C)=S)NC(=O)OCc2ccccc2)cc1
Activity (MCF7 [2]): inactive
Activity (A549 [3]): 9.4%
Activity [4]: Non-toxic
Activity (MCF7 [6]): 8.7%
Activity (MCF7 [7]): inactive
Activity (A549 [9]): 82.2%
Activity (MCF7 [10]): 80.5%

From ChEMBL document CHEMBL2417552, “Screen of pseudopeptidic inhibitors of human sirtuins 1-3: two lead compounds with antiproliferative effects in cancer cells” (J Med Chem, 2013)
